This is a sample that favours compounds with a hit; in the whole collection about 4.3% have one here.
TAAR1 ag = agonists of human TAAR1; AID 624467; CHO RD-HGA16 TAAR1, Fluo-8 calcium fluorescence; vehicle wells 0%, saturating PEA agonist 100%; activation, % at 3 µM; 0.99% of 360,000 active; Q96RJ0;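 active = activation above the mean activation of all test compounds in the run plus 3 SD, cut at about 38% in these data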
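Signal – calcium-sensitive Fluo-8 signal, excitation 470-495, emission 515-575 nm · System – RD-HGA16 (CHO) cells co-expressing Gα16 and hTAAR1 · Incubation – 17-24 h seeding, 75 min 37 °C dye, 30 min RT · Compound dosing – 3 µM single concentration · Repeats – no replicates (n 1)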
TAAR1 antag = antagonists of human TAAR1 | Q96RJ0 | CHO RD-HGA16 TAAR1, Fluo-8 calcium fluorescence, antagonist | inhibition, % at 3 µM | 1.5% of 360,000 active | AID 624466;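 active = inhibition above a per-plate cutoff, the mean inhibition of test compounds on that plate plus 3 SD, cut at about 49% in these data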
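Test system – hTAAR1-expressing CHO RD-HGA16 cells, Gα16-coupled · Reagent – β-PEA at EC80 concentration, post-compound challenge · Compound dosing – 3 µM, single point · Timing – 140 s kinetic read after compound, 140 s after agonist · Detection – Fluo-8 intracellular calcium dye fluorescence, real-time kinetic reads · Control set – DMSO and EC80 PEA controls · Repeats – n of 1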
OX1R antag-1 = antagonists of human orexin 1 receptor (OX1R) | O43613 | OX1R-expressing cells, FRET antagonist read-out | inhibition, % at 6.6 µM | 1.8% of 330,000 active | AID 485270; in the data active = inhibition mostly above about 38%, no sharp cut-off; inactive = mostly below about 40%
Target sequence (O43613 whole entry, looked up): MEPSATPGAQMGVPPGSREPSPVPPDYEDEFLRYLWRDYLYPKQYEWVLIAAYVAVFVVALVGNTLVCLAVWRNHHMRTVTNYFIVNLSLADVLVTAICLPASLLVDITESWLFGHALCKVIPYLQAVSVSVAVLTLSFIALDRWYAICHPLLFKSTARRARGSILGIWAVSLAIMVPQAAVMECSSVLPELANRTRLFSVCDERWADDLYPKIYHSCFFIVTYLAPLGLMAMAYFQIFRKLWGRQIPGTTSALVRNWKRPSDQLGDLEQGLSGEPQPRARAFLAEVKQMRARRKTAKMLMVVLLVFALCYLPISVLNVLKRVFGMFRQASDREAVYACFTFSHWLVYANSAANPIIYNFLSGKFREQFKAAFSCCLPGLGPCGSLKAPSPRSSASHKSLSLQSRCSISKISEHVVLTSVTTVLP
CHO parental Ca = signal in parental CHO cells, OX1R antagonist counter-screen | parental CHO-K1, ATP-induced calcium, Fluo-8 fluorescence | inhibition, % at 5.6 µM | 0.63% of 330,000 active | AID 463079;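 active = inhibition above that plate's mean sample inhibition plus 3 SD, cut at about 26% in these data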
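Test system: untransfected parental CHO cell line. Compound: one dose, 5.6 µM nominal. Detection: intracellular calcium via Fluo-8 no-wash fluorescent dye. Measure: % inhibition. Benchmarks: ATP-challenged DMSO wells low, unchallenged DMSO wells high.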
OX1R antag-2 = blocks the human orexin 1 receptor; inhibition, % at 5 µM; AID 434989; CHO/OX1R cells, Fluo-8 calcium fluorescence, orexin A; 0.43% of 330,000 active; O43613;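 active = inhibition above its plate's threshold, mean inhibition of all tested compounds on the plate plus 3 SD, cut at about 37% in these data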
GalR3 antagonist = human GalR3 antagonism; inhibition, % at 3 µM; 0.44% of 360,000 active; O60755; HEK293 GalR3-CNG cAMP membrane potential fluorescence; galR3 body fused to GalR1 C-terminus;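 active = inhibition above the screen-wide average plus 3 SD, cut at about 13% in these data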;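 note: forskolin and galanin both at EC90 stimulate the cells; cAMP rise reported by CNG channel membrane potential dye signal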
Large screens that a line does not name were inactive; ! = not active in a repeat.

CCCCNC(=O)C1C(c2ccc(OC)cc2)=Nc2ccccc2N1C(=O)c1ccc2ncccc2c1 (stereo not drawn)	none (no result: OX1R antag-1, CHO parental Ca, OX1R antag-2)
COc1cc(/C=N/NC(=O)c2ccccc2NS(=O)(=O)c2cccs2)ccc1O	none (no result: OX1R antag-1, CHO parental Ca, OX1R antag-2)
COc1ccc2sc3ccccc3c(=O)c2c1	none
CC(c1ccco1)N(C(=O)c1cc(Cl)cc(Cl)c1)c1ccccn1 (stereo not drawn)	none
CC(C)[C@H]1COCCS(=O)(=O)N1Cc1ccccc1-c1ccc(F)cc1	none
COc1ccccc1CCn1cnc(-c2ccc(F)cc2)c1C(C)C	none (no result: OX1R antag-1, CHO parental Ca, OX1R antag-2)
O=C(CSc1nnc(-c2cccs2)n1C1CC1)NCC1CCCO1 (stereo not drawn)	none
COc1ccc(C2CC(=O)C(c3cccc(OC)c3)=CN2Cc2ccccc2)cc1 (stereo not drawn)	none (no result: OX1R antag-1, CHO parental Ca, OX1R antag-2)
CCCCN(C(=O)CCC(=O)Nc1cc(C)on1)C(C(=O)NC1CCCC1)c1ccccc1OCC (stereo not drawn)	OX1R antag-1 75.9
NS(=O)(=O)c1ccc(Nc2nc(-c3cccc([N+](=O)[O-])c3)cs2)cc1	TAAR1 antag 54.5
CCN1CCN(c2c(Cl)cccc2NC(=O)c2ccc([N+](=O)[O-])o2)CC1	OX1R antag-1 56
Cc1ccc(C(=O)OCC(=O)Nc2ccc(N3CCOCC3)cc2)cc1	none (no result: OX1R antag-1, CHO parental Ca, OX1R antag-2)
CC1Sc2ccc(S(=O)(=O)CCC(=O)N3CCN(c4ccccc4)CC3)cc2NC1=O (stereo not drawn)	none
CN(C)c1cccc2c(S(=O)(=O)NC(=O)[C@H]3O[C@@H](n4ccc(=O)[nH]c4=O)[C@H](O)[C@@H]3O)cccc12	none (no result: OX1R antag-1, CHO parental Ca, OX1R antag-2)
CC(CCc1ccccc1)NC(=O)C(Cc1ccccc1)NS(=O)(=O)c1cccs1 (stereo not drawn)	OX1R antag-1 37.8
COc1cc(OC)c(N(C)S(=O)(=O)c2cccc(C(=O)Nc3nc(C)cs3)c2)cc1Cl	TAAR1 antag 51
O=C1CCCCN1CCCC(=O)N1CCCC(Nc2ccccc2)C1 (stereo not drawn)	none
COc1cc(NC(=O)c2csc(N)n2)cc(C(=O)Nc2cccc(C(F)(F)F)c2)c1	TAAR1 antag 53!
O=C(N/N=C/C=C\c1ccccc1[N+](=O)[O-])c1cc(-c2ccc3ccccc3c2)n[nH]1	TAAR1 antag 53.3 (no result: OX1R antag-1, CHO parental Ca, OX1R antag-2)
O=C(N/N=C/c1ccccn1)c1ccc([N+](=O)[O-])cc1Cl	none
CCCCOCCCNc1ncnc2c1[nH]c1ccccc12	OX1R antag-1 52, CHO parental Ca 43
C/C(=N\Nc1cc(C(F)(F)F)ccc1Cl)c1ccncc1	none
CCOC(=O)c1c(C)[nH]c(C)c1S(=O)(=O)NCCc1cccs1	TAAR1 ag 40.5
Cc1cccc(C)c1NC(=O)C(c1ccncc1)n1c(=O)c(-c2ccco2)nc2ccccc21 (stereo not drawn)	none (no result: OX1R antag-1, CHO parental Ca, OX1R antag-2)
Cc1noc(C)c1CSCC(=O)OCc1nnc(-c2ccc([N+](=O)[O-])cc2)o1	OX1R antag-1 47
O=C(NC1CC1)C1CCN(c2ncnc3c2sc2cccc(F)c23)CC1	OX1R antag-1 68
CC(=O)Nc1cccc(NC(=O)c2ccc3c(c2)CCN3S(=O)(=O)c2ccccc2)c1	TAAR1 antag 50
COc1ccc(NC(=O)C(C)N2c3cccc4cccc(c34)S2(=O)=O)cc1OC (stereo not drawn)	CHO parental Ca 41
CC1(C(=O)NS(=O)(=O)c2cccc(Cl)c2)CCN1C(=O)C1(c2ccccc2)CC1 (stereo not drawn)	none (no result: OX1R antag-1, CHO parental Ca, OX1R antag-2)
O=C(CCN1C(=O)NC2(CCCC2)C1=O)Nc1ccc(-c2nc3ccccc3s2)cc1	TAAR1 antag 67.5
Cc1ccc(C(=O)N(CCc2ccccc2)Cc2ccccc2)cc1S(=O)(=O)N1CCCCC1	CHO parental Ca 35
CC1CCC(NC(=O)c2ccc(COc3ccccc3)o2)CC1 (stereo not drawn)	none
Cc1cccc(N2CCN(C(=O)c3ccc(CS(=O)(=O)c4ccccc4C)o3)CC2C)c1 (stereo not drawn)	TAAR1 antag 50
O=C(NCCc1ccccc1)C1(S(=O)(=O)c2ccc(Cl)cc2)CC1	none
O=[N+]([O-])c1ccc(S(=O)(=O)NCCN2CCOCC2)cc1	OX1R antag-1 42.6
CCC(C)(C)NC(=O)C(c1ccc(F)cc1)N(Cc1ccco1)C(=O)c1snc(C(N)=O)c1N (stereo not drawn)	none
O=C(C1CCCN1S(=O)(=O)c1cccc2cccnc12)N1CCc2ccccc21 (stereo not drawn)	OX1R antag-1 47.3
CCOc1ccc(C(C(=O)NCC2CCCO2)N(C(=O)c2snc(C(N)=O)c2N)c2ccc(F)cc2)cc1 (stereo not drawn)	TAAR1 antag 49
